In series [1] the test system is A-431. The experiment in a line: Antagonist activity at LPA receptor in human A431 cells assessed as inhibition of LPA-induced intracellular calcium mobilization at 10 uM by Fluo-3 AM-staining based FLIPR assay. Type of series: cell-based. A digest of the protocol:
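A431 human epithelial carcinoma cells, which express LPA1–3 receptor mRNAs, were tested with the test compound at a single concentration of 10 μM against a single concentration of 1-oleoyl LPA. The read-out was inhibition of LPA-induced intracellular calcium release.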
(A change in cytosolic calcium serves as a functional read-out for many receptors and channels.)

Series [2] concerns the target Lysophosphatidic acid receptor 1 (Homo sapiens, UniProt Q92633). The experiment in a line: Competitive antagonist activity at human LPA1 receptor overexpressed in CHO cells assessed as inhibition of LPA-induced [35S]GTPgammaS binding by liquid scintillation counting. In kind it is functional, cell-based. A digest of the protocol: (§1)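 GTP[γ-³⁵S] binding was measured in membrane fractions containing hLPA1 or hLPA3 from over-expressing CHO cells. LPA concentration-effect curves were run at increasing antagonist concentrations, and Schild analysis was derived from these curves.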

Series [3] has as its target T1, Lysophosphatidic acid receptor 3 (Homo sapiens) (UniProt Q9UBY5).
T1 sequence (whole entry): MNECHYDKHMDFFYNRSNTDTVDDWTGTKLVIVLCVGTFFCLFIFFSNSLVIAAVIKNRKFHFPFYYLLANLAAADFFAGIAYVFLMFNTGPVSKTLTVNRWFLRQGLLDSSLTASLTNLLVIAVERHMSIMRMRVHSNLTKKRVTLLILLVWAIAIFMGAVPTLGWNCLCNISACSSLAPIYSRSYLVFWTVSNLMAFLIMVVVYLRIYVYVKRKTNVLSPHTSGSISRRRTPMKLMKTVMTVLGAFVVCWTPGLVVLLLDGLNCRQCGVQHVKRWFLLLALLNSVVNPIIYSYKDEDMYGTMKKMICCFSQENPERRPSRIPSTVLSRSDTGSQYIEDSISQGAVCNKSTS
The experiment in a line: (§2) Competitive antagonist activity at N-terminal 3XHA-tagged human LPA3 receptor overexpressed in CHO cells assessed as inhibition of LPA-induced [35S]GTPgammaS binding by liquid scintillation counting. In kind it is functional, cell-based. The essentials: as §1

Series [4] addresses T2, Lysophosphatidic acid receptor 3 (Homo sapiens, UniProt Q9UBY5).
T2 sequence (Q9UBY5 whole entry): T1 sequence (whole entry)
Described as §2. In kind it is functional, cell-based. The essentials: as §1

Series [5] concerns the target Lysophosphatidic acid receptor 1/lysophosphatidic acid receptor 3 (Rattus norvegicus, UniProt Q8K5E0+P61794). As to the kind of experiment: Antagonist activity at LPAR1/LPAR3 in rat glioma C62B cells assessed as inhibition of LPA-induced reduction in isoproterenol-stimulated [3H]cAMP accumulation by liquid scintillation counting. Type of series: functional, cell-based. A digest of the protocol: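 C62B cells were grown to confluence and labelled with [³H]adenine for 1 h to label ATP pools. They were then stimulated for 2 min with isoproterenol (10 μM), with or without 18:1 LPA (100 nM), and with or without antagonist. Antagonist was given at increasing concentrations to obtain dose-response curves of the block of LPA inhibition of cAMP accumulation.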
A general note: Cyclic AMP is a second messenger, typically raised through Gs and lowered through Gi signalling.

For series [6], the target named is T3, Lysophosphatidic acid receptor 3 (Rattus norvegicus) (UniProt Q8K5E0).
T3 sequence (whole entry): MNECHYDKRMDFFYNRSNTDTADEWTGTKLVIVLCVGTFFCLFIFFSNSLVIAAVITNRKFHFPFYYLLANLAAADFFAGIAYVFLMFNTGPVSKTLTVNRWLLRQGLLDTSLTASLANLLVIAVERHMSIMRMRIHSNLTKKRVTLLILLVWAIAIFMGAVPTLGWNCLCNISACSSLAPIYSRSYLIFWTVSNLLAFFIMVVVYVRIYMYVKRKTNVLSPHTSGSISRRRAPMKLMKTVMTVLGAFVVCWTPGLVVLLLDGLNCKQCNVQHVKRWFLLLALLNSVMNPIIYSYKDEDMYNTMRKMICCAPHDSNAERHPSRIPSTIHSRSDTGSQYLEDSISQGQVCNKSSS
The experiment in a line: Antagonist activity at LPAR3 in rat glioma C62B cells assessed as inhibition of LPA3 agonist-induced reduction in isoproterenol-stimulated [3H]cAMP accumulation by liquid scintillation counting. Type of series: functional, cell-based.

The nature of series [7]: Half life in Wistar rat at 20 mg/kg, iv by LC-MS/MS analysis. The note with it: in vivo. Type of series: ADME, organism-based. Further details: dose 20 mg/kg, route intravenous.
Series [8] deals with Lysophosphatidic acid receptor 2 (Homo sapiens) (UniProt Q9HBW0). The experiment in a line: Antagonist activity at LPAR2 receptor (unknown origin) assessed as inhibition of LPA-induced [35S]GTPgammaS binding by liquid scintillation counting. Type of series: functional. Background: GTPγS resists hydrolysis and so accumulates on activated G proteins.

The source made the active and inactive calls. The calls are words filed in the database; no cut-off is given here.

Chain of Lysophosphatidic acid receptor 1 (Q92633 whole entry): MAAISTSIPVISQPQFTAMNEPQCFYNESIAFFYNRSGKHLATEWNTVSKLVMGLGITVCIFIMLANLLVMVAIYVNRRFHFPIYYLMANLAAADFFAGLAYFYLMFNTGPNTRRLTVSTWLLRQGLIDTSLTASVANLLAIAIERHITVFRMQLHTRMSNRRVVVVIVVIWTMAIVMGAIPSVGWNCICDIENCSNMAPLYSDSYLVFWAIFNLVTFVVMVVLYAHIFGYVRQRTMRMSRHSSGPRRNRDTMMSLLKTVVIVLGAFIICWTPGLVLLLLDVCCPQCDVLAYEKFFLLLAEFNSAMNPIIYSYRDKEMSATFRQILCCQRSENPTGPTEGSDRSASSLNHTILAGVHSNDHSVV
Chain of Lysophosphatidic acid receptor 2 (Homo sapiens) (Q9HBW0 whole entry): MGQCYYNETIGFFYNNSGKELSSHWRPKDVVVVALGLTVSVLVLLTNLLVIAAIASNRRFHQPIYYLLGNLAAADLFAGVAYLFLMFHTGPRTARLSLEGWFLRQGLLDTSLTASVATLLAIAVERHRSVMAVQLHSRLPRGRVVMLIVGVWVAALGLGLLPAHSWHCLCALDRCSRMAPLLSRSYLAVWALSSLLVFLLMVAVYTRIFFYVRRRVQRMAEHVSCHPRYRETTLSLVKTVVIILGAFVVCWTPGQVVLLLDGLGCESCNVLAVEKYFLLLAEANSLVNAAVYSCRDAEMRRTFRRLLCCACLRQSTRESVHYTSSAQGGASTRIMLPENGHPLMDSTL

For `CCCCCCCCCCCCCCCC(=O)N[C@@H](/C=C/P(=O)(O)O)Cc1ccc(OCc2cc(OCC(F)(F)F)ccn2)cc1`, the inhibition result in series [1] was “Active”. The results for the inhibition constant (Ki) in series [2], in series [4] and in series [5] were 143 nM, 512 nM and 11 nM, respectively. Besides, the inhibition entry in series [2], in series [3] and in series [6] was “Dose-dependent effect” each time. Besides, in series [7], the half-life was 1.5 h. For the same compound, the inhibition result in series [8] is “inactive”.
Take `CCCCCCCCCCCCCCCCCC(=O)N[C@@H](COP(=O)(O)O)Cc1ccc(OCc2cc(OCC(F)(F)F)ccn2)cc1`: the Ki in series [2] is 84 nM; in series [4], 48 nM.
With `CCCCCCCCCCCCCCCC(=O)N[C@H](Cc1ccc(OCc2cc(OCC(F)(F)F)ccn2)cc1)CC(F)P(=O)(O)O` (stereo not given in full), the inhibition result in series [1] is “Active”.
For the compound `Cc1noc(-c2ccc(CSCCC(=O)O)cc2)c1NC(=O)OC(C)c1ccccc1Cl` (stereo not given), the inhibition result in series [2] and in series [3] was “Active” each time.
`CCCCCCCCCCCCCCCC(=O)N[C@@H](/C=C(\F)P(=O)(O)O)Cc1ccc(OCc2cc(OCC(F)(F)F)ccn2)cc1`: the inhibition entry in series [1] was “Active”.

As usually defined, the Ki is a dissociation constant, usually derived from enzyme kinetics or from competition with a known ligand. Usually half-life stands for how long it takes for the measured level to halve.

Source of the values: ChEMBL document CHEMBL3217465, “Development of a phosphatase-resistant, L-tyrosine derived LPA1/LPA3 dual antagonist” (Medchemcomm, 2011).
